Data reported in ChEMBL document CHEMBL1141864, “Structure-activity relationships in 1,4-benzodioxan-related compounds. 8.(1) {2-[2-(4-chlorobenzyloxy)phenoxy]ethyl}-[2-(2,6-dimethoxyphenoxy)ethyl]amine (clopenphendioxan) as a tool to highlight the involvement of alpha1D- and alpha1B-adrenoreceptor subtypes in the regulation of human PC-3 …” (J Med Chem, 2005).
Activity calls are given as the source filed them. No cut-off for these calls is given here.

Experiments:
[1] = target: T1, Alpha-1B adrenergic receptor (Homo sapiens, UniProt P35368); assay: Displacement of [3H]prazosin from cloned human ADRA1B expressed in CHO cells; type: cell-based
T1 sequence (P35368 whole entry): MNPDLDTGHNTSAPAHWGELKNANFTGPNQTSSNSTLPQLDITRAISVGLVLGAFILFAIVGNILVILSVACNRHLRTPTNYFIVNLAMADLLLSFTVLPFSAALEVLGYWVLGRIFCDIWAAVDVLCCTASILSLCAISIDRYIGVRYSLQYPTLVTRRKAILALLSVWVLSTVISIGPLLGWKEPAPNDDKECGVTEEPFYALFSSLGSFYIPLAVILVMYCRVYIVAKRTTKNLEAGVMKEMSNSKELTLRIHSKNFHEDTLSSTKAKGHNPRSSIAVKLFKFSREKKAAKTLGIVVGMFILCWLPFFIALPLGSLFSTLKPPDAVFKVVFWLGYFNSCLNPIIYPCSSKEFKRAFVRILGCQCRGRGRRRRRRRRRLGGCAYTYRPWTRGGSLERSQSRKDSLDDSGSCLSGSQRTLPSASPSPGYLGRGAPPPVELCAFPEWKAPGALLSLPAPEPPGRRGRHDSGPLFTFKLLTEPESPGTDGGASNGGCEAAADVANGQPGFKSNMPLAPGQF

PC-3 = assay: Inhibition of NE-induced increase of PC3 cell proliferation using ELISA BrdU; type: functional, cell-based; conditions: Homo sapiens
Outline: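 PC-3 cells (7×10^4/well) plated 24 h, then given noradrenaline (0–50 μM) alone or with antagonist (1 μM, or 0.5 μM for one compound) for 16 h. BrdU added for the last 4 h and read by colorimetric ELISA as % growth; mean ± SD of three experiments.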

[2] = target: T2, Alpha-1A adrenergic receptor (Rattus norvegicus) (UniProt P43140); assay: ADRA1A blocking activity assessed by antagonism of (-)-NE induced contractions on isolated rat prostatic vas deferens; type: functional, tissue-based
T2 sequence (whole entry): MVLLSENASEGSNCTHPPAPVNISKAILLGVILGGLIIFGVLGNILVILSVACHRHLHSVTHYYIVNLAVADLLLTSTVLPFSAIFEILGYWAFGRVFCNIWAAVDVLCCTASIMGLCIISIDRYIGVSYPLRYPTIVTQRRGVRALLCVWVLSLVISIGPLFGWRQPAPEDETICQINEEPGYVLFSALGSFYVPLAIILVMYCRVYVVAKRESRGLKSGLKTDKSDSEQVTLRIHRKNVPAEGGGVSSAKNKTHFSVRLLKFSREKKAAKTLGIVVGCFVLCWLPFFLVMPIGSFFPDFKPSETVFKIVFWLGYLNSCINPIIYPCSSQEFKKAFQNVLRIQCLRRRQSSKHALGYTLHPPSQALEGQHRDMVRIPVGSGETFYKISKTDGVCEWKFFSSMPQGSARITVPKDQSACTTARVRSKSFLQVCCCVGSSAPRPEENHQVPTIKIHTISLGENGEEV
Outline: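 Isolated rat tissue: each antagonist concentration tested four times over 0.01–1 μM; pK_B calculated by van Rossum method from shifts of (-)-noradrenaline contraction curves (vas deferens, α1A; thoracic aorta, α1D) or (-)-phenylephrine contraction curves (spleen, α1B).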

[3] = target: T3, Alpha-1D adrenergic receptor (Homo sapiens, UniProt P25100); assay: Displacement of [3H]prazosin from cloned human ADRA1D expressed in CHO cells; type: cell-based
T3 sequence (P25100 whole entry): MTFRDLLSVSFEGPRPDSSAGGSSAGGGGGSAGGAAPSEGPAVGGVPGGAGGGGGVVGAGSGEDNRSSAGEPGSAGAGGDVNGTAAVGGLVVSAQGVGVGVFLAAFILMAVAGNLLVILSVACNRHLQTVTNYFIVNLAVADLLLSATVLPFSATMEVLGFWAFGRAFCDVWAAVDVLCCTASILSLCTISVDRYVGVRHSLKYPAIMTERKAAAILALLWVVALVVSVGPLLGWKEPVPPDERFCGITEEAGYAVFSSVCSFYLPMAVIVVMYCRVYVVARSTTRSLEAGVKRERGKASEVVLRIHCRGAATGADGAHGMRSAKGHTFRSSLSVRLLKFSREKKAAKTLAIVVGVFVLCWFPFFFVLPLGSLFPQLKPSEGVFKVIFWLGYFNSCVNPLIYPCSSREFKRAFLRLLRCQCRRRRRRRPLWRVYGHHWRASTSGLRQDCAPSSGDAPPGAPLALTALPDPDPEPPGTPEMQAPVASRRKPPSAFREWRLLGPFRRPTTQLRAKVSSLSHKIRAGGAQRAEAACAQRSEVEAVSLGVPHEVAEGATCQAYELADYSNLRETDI

[4] = target: T4, 5-hydroxytryptamine receptor 1A (Homo sapiens) (UniProt P08908); assay: Agonist efficacy towards cloned human 5HT1A receptor by [35SGTP]gammaS binding in HeLa cells; type: cell-based
T4 sequence (whole entry): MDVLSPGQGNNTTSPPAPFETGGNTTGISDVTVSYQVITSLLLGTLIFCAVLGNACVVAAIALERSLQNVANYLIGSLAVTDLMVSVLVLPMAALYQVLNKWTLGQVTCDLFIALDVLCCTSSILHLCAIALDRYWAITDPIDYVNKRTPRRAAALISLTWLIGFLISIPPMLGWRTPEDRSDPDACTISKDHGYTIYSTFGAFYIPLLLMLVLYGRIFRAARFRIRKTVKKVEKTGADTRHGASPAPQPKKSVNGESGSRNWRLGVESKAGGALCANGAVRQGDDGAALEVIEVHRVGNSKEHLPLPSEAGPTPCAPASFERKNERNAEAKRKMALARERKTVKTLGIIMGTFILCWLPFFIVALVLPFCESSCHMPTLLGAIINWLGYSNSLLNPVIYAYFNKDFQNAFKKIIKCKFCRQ

[5] = target: T4, 5-hydroxytryptamine receptor 1A (Homo sapiens); assay: Maximum response towards cloned human 5HT1A receptor

## COc1cccc(OC)c1OCCNCCOc1ccccc1OCc1ccc(Cl)cc1 [CLOPENPHENDIOXAN]
[1]
  Ki: 1 nM
PC-3
  Activity: Active
[2]
  pKb: 8.17
[3]
  Ki: 0.0316 nM
[4]
  pD2: 6.98
[5]
  %max: 60%

## COc1cccc(OC)c1OCCNCCOc1ccccc1OCc1ccccc1
[1]
  Ki: 0.537 nM
PC-3
  Activity: Active
[2]
  pKb: 8.39
[3]
  Ki: 0.0676 nM
[4]
  pD2: 7.11
[5]
  %max: 45.7%

## COc1ccccc1COc1ccccc1OCCNCCOc1c(OC)cccc1OC
[1]
  Ki: 6.31 nM
[2]
  pKb: 8.53
[3]
  Ki: 2 nM

## COc1cccc(COc2ccccc2OCCNCCOc2c(OC)cccc2OC)c1
[1]
  Ki: 2 nM
[2]
  pKb: 8.3
[3]
  Ki: 0.316 nM

## COc1cccc(OC)c1OCCNCCOc1ccccc1OCc1ccc([N+](=O)[O-])cc1
[1]
  Ki: 0.398 nM
[2]
  pKb: 8.58
[3]
  Ki: 0.0501 nM
[4]
  pD2: 6.15
[5]
  %max: 79.1%

## COc1cccc(OC)c1OCCNCCOc1ccccc1OCc1cccc(C)c1
[1]
  Ki: 0.251 nM
[2]
  pKb: 8.3
[3]
  Ki: 0.2 nM

## COc1ccc(COc2ccccc2OCCNCCOc2c(OC)cccc2OC)cc1
[1]
  Ki: 0.398 nM
[2]
  pKb: 8.54
[3]
  Ki: 0.1 nM
[4]
  pD2: 7.92
[5]
  %max: 21.6%

## COc1cccc(OC)c1OCCNCCOc1ccccc1OCc1cccc(Cl)c1
[1]
  Ki: 0.158 nM
[2]
  pKb: 8.12
[3]
  Ki: 0.0501 nM
[4]
  pD2: 7.15
[5]
  %max: 67.1%

## COc1cccc(OC)c1OCCNCCOc1ccccc1OCc1ccccc1[N+](=O)[O-]
[1]
  Ki: 2.51 nM
[2]
  pKb: 8.2
[3]
  Ki: 0.912 nM

## COc1cccc(OC)c1OCCNCCOc1ccccc1OCc1ccccc1Cl
[1]
  Ki: 0.562 nM
[2]
  pKb: 8.56
[3]
  Ki: 0.251 nM
[4]
  pD2: 7.31
[5]
  %max: 74.4%

## COc1cccc(OC)c1OCCNCCOc1ccccc1OCc1ccc(C)cc1
[1]
  Ki: 0.251 nM
[2]
  pKb: 8.23
[3]
  Ki: 0.0631 nM

## COc1cccc(OC)c1OCCNCCOc1ccccc1OCc1ccccc1C
[1]
  Ki: 0.794 nM
[2]
  pKb: 7.81
[3]
  Ki: 0.126 nM
[4]
  pD2: 6.96
[5]
  %max: 75.6%

## COc1cccc(OC)c1OCCNCCOc1ccccc1OCc1cccc([N+](=O)[O-])c1
[1]
  Ki: 0.794 nM
[2]
  pKb: 8.85
[3]
  Ki: 0.0631 nM
[4]
  pD2: 7.16
[5]
  %max: 44.4%
